Source: PubChem BioAssay
Compounds with a hit are over-represented: about 2.2% of the library has one in this group of screens.
SMARCA2 activ = SMARCA2 function activation, primary screen | MG213 cells, MMTV-luciferase reporter, dexamethasone, overnight | activation, % at 9.1 µM | actives 1% (n = 370,000) | AID 652017; in the data active = activation above about 7.8%;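 also: 0% = vehicle wells and 100% = reference activator wells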
GalR3 antag = antagonists of human GalR3; HEK293 GalR3-CNG cAMP membrane potential fluorescence; galR3 body fused to GalR1 C-terminus; O60755; inhibition, % at 3 µM; actives 0.44% (n = 360,000);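 active = inhibition above the screen-wide average plus 3 SD, cut at about 13% in these data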;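 also: forskolin and galanin both at EC90 stimulate the cells; cAMP rise reported by CNG channel membrane potential dye signal; 0% = forskolin plus galanin with DMSO and 100% = forskolin alone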
NR2E3 ag-1 = agonists of human NR2E3 nuclear receptor | AID 602229 | Q9Y5X4 | actives 0.35% (n = 360,000) | inhibition of corepressor binding, % at 3.98 µM | CHO-S Gal4-NCOR/VP16-NR2E3 two-hybrid, luciferase;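 active = inhibition above the mean of all tested compounds plus 3 SD, cut at about 70% in these data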;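 also: 0% = DMSO with NR2E3 transfected cells and 100% = cells lacking NR2E3 construct; higher means lower luciferase signal from less NR2E3 corepressor binding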
Target sequence (Q9Y5X4 whole entry, looked up, the tested form may be a part): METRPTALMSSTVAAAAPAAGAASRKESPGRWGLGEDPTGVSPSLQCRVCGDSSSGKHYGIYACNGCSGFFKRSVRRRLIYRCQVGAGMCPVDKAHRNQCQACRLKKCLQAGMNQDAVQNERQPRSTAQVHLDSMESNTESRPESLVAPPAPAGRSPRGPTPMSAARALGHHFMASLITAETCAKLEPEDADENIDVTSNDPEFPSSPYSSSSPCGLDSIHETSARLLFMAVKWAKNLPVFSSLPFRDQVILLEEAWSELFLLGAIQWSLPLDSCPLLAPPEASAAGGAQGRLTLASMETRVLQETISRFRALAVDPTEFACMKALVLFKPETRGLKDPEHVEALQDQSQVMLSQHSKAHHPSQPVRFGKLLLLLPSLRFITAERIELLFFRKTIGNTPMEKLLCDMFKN
NR2F2 inh = NR2F2 (human) inhibition, primary screen; inhibition, % at 8.6 µM; actives 0.7% (n = 370,000); HEK293T NGFI-A luciferase reporter, luminescence;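 active = inhibition above a per-plate cutoff, mean inhibition of test wells between control levels plus 3 SD, cut at about 38% in these data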;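 also: cells cotransfected with COUP-TFII expression vector driving the NGFI-A reporter; 0% = median of COUP-TF2 test wells and 100% = reporter-only cells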
NR2E3 ag-2 = NR2E3 (human) agonism; Q9Y5X4; GST-NR2E3/biotin-RetCOR TR-FRET, 1536-well; inhibition of corepressor binding, % at 4.78 µM; actives 0.12% (n = 320,000); AID 2300;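 active = percent inhibition above the cutoff of mean plus 3 SD of all tested compounds, set per screening campaign, cut at about 20% in these data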;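 also: 0% = DMSO wells and 100% = biotin wells as full block of FRET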
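Test system – NR2E3–RetCOR corepressor complex · Quantity – NR2E3 fusion 1.35 nM · Buffer or medium – Tris pH 7.5 · Incubation – Compound–protein incubation for 5 h at 4 °C · Technique – TR-FRET, Eu(K)-anti-GST donor, streptavidin-D2 acceptor, ex 340, em 617/671 nm · Evaluation – percent inhibition of 671/617 nm emission ratio versus biotin and DMSO controls · Plate – 1536-well format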
Gal4-VP16 ctr = inhibits VP16 reporter, flagging COUP-TFII antagonist hits; shares compounds with NR2F2 inh; inhibition, % at 8.5 µM; actives 25% (n = 2,500); HEK293 Gal4-VP16 luciferase reporter, luminescence; in the data active = inhibition above about 13%
COUP-TFII conf = confirmation of human COUP-TFII (NR2F2) inhibitors. HEK293 NGFI-A luciferase reporter, luminescence. shares compounds with NR2F2 inh. inhibition, % at 8.5 µM. actives 45% (n = 2,500). AID 687008;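 active = mean inhibition over three repeats above a set limit taken from the earlier primary screen, cut at about 38% in these data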;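 also: 100% = cells given the luciferase reporter alone without the COUP-TF2 vector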
* marks the source's active call; other numbers are inactive results; x = no result shown.

SMILES	SMARCA2 activ	GalR3 antag	NR2E3 ag-1	NR2F2 inh	NR2E3 ag-2	Gal4-VP16 ctr	COUP-TFII conf
COc1ccc(-c2nc(N3CCCCCC3)sc2C(=O)c2ccccc2)cc1	-1	-2	-8	58*	4	-11	-2
CC(COc1ccc(C#N)c(F)c1)CN1CCC(C(O)(c2ccccc2)c2ccccc2)CC1 (stereo not drawn)	-3	x	x	1	x	x	x
COc1ccc(N2CCN(C(=O)CCCCCn3c(=S)[nH]c4ccc(N5CCOCC5)cc4c3=O)CC2)cc1	-9	-4	-25	42*	x	6	23
c1ccc2[nH]c(CNc3nc(N4CCOCC4)nc4c3ncn4-c3ccsc3)nc2c1	x	x	x	52*	x	20*	46*
CCc1ccc(C(=O)OCC(=O)c2c(N)n(CC(C)C)c(=O)n(C)c2=O)cc1	-4	-11	23	47*	-6	7	19
S=C(NCc1ccc(Cl)cc1)NC1CCN(Cc2ccccc2)CC1	-3	12	-25	52*	5	6	19
Fc1ccc(Cn2cnc3ccccc32)cc1	-1	-6	15	-10	2	x	x
Cc1cccc(-n2ncc3c2CCCC3NC(=O)c2cccs2)c1C (stereo not drawn)	-6	-6	17	44*	x	-2	25
CN(C)S(=O)(=O)c1ccc(C(=O)OCc2nnc(-c3ccccc3)o2)cc1	0	4	-17	5	1	x	x
COc1ccc(NC(=O)COc2ccccc2Cc2ccccc2)cc1S(N)(=O)=O	-4	-8	12	44*	3	-3	13
c1ccc(-c2nnc3n2N=C(c2ccc4ccccc4c2)CS3)cc1	-4	x	x	9	x	x	x
Cc1ccccc1CS(=O)(=O)Cc1ccc(C(=O)Nc2c(C)cccc2C)o1	-6	x	x	16	x	x	x
COc1cc2c(cc1OC)C(c1ccc(-c3ccc(Cl)cc3Cl)o1)=NCC2	-6	-5	-15	62*	-1	0	42*
Cc1cc(OC(C)CCN2CCC(C(O)(c3ccccc3)c3ccccc3)CC2)ccc1Br (stereo not drawn)	-9	x	x	-7	x	x	x
COc1ccc(CNC(=O)c2cc(S(=O)(=O)N3CCCCC3)ccc2Cl)cc1OC	-9	-4	12	51*	x	2	33
Cc1cccc(Cl)c1NC(=O)N1CCN(c2ccnc3cc(Cl)ccc23)CC1	-2	-9	-11	1	5	x	x
CN1/C(=C\C=C2/SC(=S)NC2=O)C(C)(C)c2ccccc21	-6	-8	2	42*	1	14*	24
CC(=O)c1ccc(NC(=O)NC2CCCCN(Cc3ccc(Cl)cc3)C2=O)cc1 (stereo not drawn)	-1	x	x	14	x	x	x
CC(=O)c1c(C(C)=O)c(C)n(Cc2ccc(Cl)cc2)c1C	-5	-3	7	43*	2	6	18
CC(C)CC(N)c1csc(Nc2ncccn2)n1 (stereo not drawn)	0	-4	-13	43*	x	-41	17
O=C(Nc1ccc(N2CCN(C(=O)c3ccco3)CC2)c(Cl)c1)c1cc2ccccc2o1	-3	0	55	63*	0	5	51*
COc1ccc(C2=NS(=O)(=O)N(C)C(C(=O)N3CCc4ccccc4C3)=C2)cc1OC	-2	3	24	39*	-1	6	22
CC(C)(C)c1ccc(C(=O)Nc2cc(Cl)ccc2-c2nn[nH]n2)cc1	x	x	x	-13	x	x	x
CN1CCN(c2ccc(-c3ccc4ccccc4n3)cc2)CC1	-11	-8	87*	90*	x	52*	90*
Cc1cc(C(=O)CSc2nc3ccc(Cl)cc3[nH]2)c(C)n1C	-2	10	-12	11	0	x	x
SMILES	SMARCA2 activ	GalR3 antag	NR2E3 ag-1	NR2F2 inh	NR2E3 ag-2	Gal4-VP16 ctr	COUP-TFII conf
Cc1cccc(C(=O)OC(C)C(=O)Nc2ccc(S(=O)(=O)N3CCCC3)cc2)c1O (stereo not drawn)	-4	-3	-34	8	2	x	x
CCOc1ccc(-c2csc(Cn3c(CN4CCN(C)CC4)nc4ccccc4c3=O)n2)cc1	-2	-6	-23	39*	2	-11	7
O=C(c1ccccc1)N1CCN(c2ncnc3sc4c(c23)CCC4)CC1	-3	-5	37	40*	2	-7	10
Cc1cc(N2CCN(C(=O)Oc3ccc(-c4ccccc4)cc3)CC2)c2ccccc2n1	-4	x	x	62*	x	-1	36
O=C(OC12CCCN(C1)/C(=C/c1ccccc1)C2)C1CCCC1 (stereo not drawn)	-4	x	x	-9	x	x	x
O=C(Nc1ccc(-c2nc3ccccc3o2)c(O)c1)c1cc(-n2cnnc2)ccc1Cl	-7	-3	-1	44*	-3	-8	17
CCOC(=O)CC[C@@]1(C(=O)OCC)C[C@@H](CC(=O)NCCCN2CCCC2=O)C(=O)N2CCCC=C21	-3	x	x	-7	x	x	x
Nc1cc[n+](CC(=O)c2ccc3c(c2)OCCO3)cc1	-6	-3	-12	40*	4	-3	16
C#CCN(C[C@@H]1[C@@H](OC(=O)NCC2CCCCC2)[C@@H](OC(=O)NCC2CCCCC2)Cn2c(=O)ccc(=O)n21)S(=O)(=O)c1ccc(C)cc1	-7	-7	21	54*	x	45*	57*
O=C(CSc1nnc(-c2ccccn2)n1Cc1ccco1)Nc1ccc(Oc2ccccc2)cc1	-6	x	x	1	x	x	x
CCCCOCCCNC(=O)C[C@@H]1C(=O)N(CCc2ccc(Cl)cc2)C2=CCCCC[C@]21C(=O)OC	-1	x	x	9	x	x	x
N#CC(C#N)c1ccnc2ccccc12	-6	4	-68	40*	x	6	17
CN(c1ccccc1)S(=O)(=O)c1ccc(C(=O)Nc2cccc(S(=O)(=O)N3CCOCC3)c2)cc1	-7	-5	-28	56*	x	0	43*
COc1ccc(CN(CCN2CCOCC2)C(=O)c2ccc(F)cc2F)cc1OC	-4	x	x	-23	x	x	x
O=C(N/N=C/c1ccccn1)c1ccccc1	4	1	-87	-25	-3	x	x
O=C1c2ccccc2S(=O)(=O)N1Cc1nnc(-c2ccccc2Br)o1	1	-1	-28	2	x	x	x
COc1ccc(C(C(=O)NC2CCCC2)n2c(CSCCOc3ccccc3)nc3ccccc32)cc1 (stereo not drawn)	-13	-1	x	70*	x	28*	46*
COC(=O)[C@]12C[C@H](CC(=O)NCc3cccc4ccccc34)C(=O)N(Cc3ccco3)C1=C[C@H](C1CCCC1)O[C@@H]2C	-3	x	x	11	x	x	x
Cc1ccc(-n2c(SCc3cccc(F)c3)nnc2-c2cccc(C)c2)cc1	-7	x	x	-8	x	x	x
CN(C)c1ccc(/C=C/c2cc[n+](C)cc2)cc1	-4	3	1	41*	11	-15	15
